Results on 35 molecules are retold here after ChEMBL document CHEMBL1124233, “Clofazimine analogues active against a clofazimine-resistant organism” (J Med Chem, 1988).

Holding throughout (format): functional, organism-based
Test [1] deals with Mycolicibacterium smegmatis. Briefly: 100% inhibition of growth of rifampicin resistant Mycobacterium smegmatis 607 strain in vitro. In a few lines:
(§1)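 M. smegmatis ATCC607-derived strains (one of three used, including a dapsone-sensitive one) were grown in modified Kirchner's medium with 0.5% Tween 80, inoculated with 10^5 viable cells. Drugs were added in DMSO (2% final). Roller tubes were incubated at 37 °C for 72 h. Growth was read as spectrophotometric transmission.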

Test [2] concerns Mycolicibacterium smegmatis. Briefly: Concentration for 100% inhibition of growth of dapsone sensitive Mycobacterium smegmatis 607 strain in vitro. In a few lines: as §1
Test [3] deals with Mycolicibacterium smegmatis. Briefly: 100% inhibition of growth of clofazimine resistant Mycobacterium smegmatis 607 strain in vitro. In a few lines: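 Strain: 20× step-up clofazimine-resistant mutant of M. smegmatis ATCC607. 10^5 viable cells inoculated into modified Kirchner's medium with 0.5% Tween 80. Drugs were added in DMSO (2% final in all tubes). Roller tubes were incubated at 37 °C for 72 h. Growth was read as optical transmission in a spectrophotometer.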

The structures appear in SMILES notation.

On to `c1ccc(Nc2cc3nc4ccccc4n(-c4ccccc4)c-3c/c2=N\CCN2CCOCC2)cc1`, for which the Concentration in test [1] was 2 µg/mL; in test [2], 2 µg/mL; in test [3], 10 µg/mL.

On to `c1ccc(Nc2cc3nc4ccccc4n(-c4ccccc4)c-3c/c2=N\C2CCCCC2)cc1`, for which the Concentration was found to be 2 µg/mL in test [1], 3 µg/mL in test [2] and 10 µg/mL in test [3].

`OCCCN1CCN(CCC/N=c2\cc3n(-c4ccc(Cl)cc4)c4ccccc4nc-3cc2Nc2ccc(Cl)cc2)CC1`: the Concentration in test [1] was 0.5 µg/mL; in test [2], 0.6 µg/mL; in test [3] it was 2 µg/mL.

Take `NCCC/N=c1\cc2n(-c3ccc(Cl)cc3)c3ccccc3nc-2cc1Nc1ccc(Cl)cc1`: the figures for the Concentration in test [1], in test [2] and in test [3] were 0.4 µg/mL, 0.3 µg/mL and 1 µg/mL, respectively.

On to `N=c1cc2n(-c3ccc(Cl)cc3)c3ccccc3nc-2cc1Nc1ccc(Cl)cc1`, for which the Concentration came to 3 µg/mL in test [1], 3 µg/mL in test [2] and 40 µg/mL in test [3].

Take `COC(C/N=c1\cc2n(-c3ccc(Cl)cc3)c3ccccc3nc-2cc1Nc1ccc(Cl)cc1)OC`: the Concentration stood at 5 µg/mL in test [1], 4 µg/mL in test [2] and 60 µg/mL in test [3].

As to `CC(C)CC/N=c1\cc2n(-c3ccc(Cl)cc3)c3ccccc3nc-2cc1Nc1ccc(Cl)cc1`, the Concentration in test [1] was 3 µg/mL; in test [2], 2 µg/mL; in test [3] it was 80 µg/mL.

On to `CC(C)NCCC/N=c1\cc2n(-c3ccc(Cl)cc3)c3ccccc3nc-2cc1Nc1ccc(Cl)cc1`, for which the Concentration in test [1] was 0.2 µg/mL; in test [2], 0.3 µg/mL; in test [3], 2 µg/mL.

With `CCC(CO)/N=c1\cc2n(-c3ccc(Cl)cc3)c3ccccc3nc-2cc1Nc1ccc(Cl)cc1` (stereo not given), the Concentration amounted to 10 µg/mL in test [1], 2 µg/mL in test [2] and 100 µg/mL in test [3].

On to `c1ccc(Nc2cc3nc4ccccc4n(-c4ccccc4)c-3c/c2=N\CCCN2CCCC2)cc1`, for which the Concentration in test [1] is 0.2 µg/mL; in test [2], 0.2 µg/mL; in test [3], 0.6 µg/mL.

As for `OCCC/N=c1\cc2n(-c3ccccc3)c3ccccc3nc-2cc1Nc1ccccc1`, the Concentration was 8 µg/mL in test [1], 4 µg/mL in test [2] and 20 µg/mL in test [3].

For `O=C1CCCN1CCC/N=c1\cc2n(-c3ccc(Cl)cc3)c3ccccc3nc-2cc1Nc1ccc(Cl)cc1`, the Concentration is 2 µg/mL in test [1], 2 µg/mL in test [2] and 20 µg/mL in test [3].

For the molecule `CC/N=c1\cc2n(-c3ccc(Cl)cc3)c3ccccc3nc-2cc1Nc1ccc(Cl)cc1`, the figures for the Concentration in test [1], in test [2] and in test [3] were 2 µg/mL, 2 µg/mL and 100 µg/mL, respectively.

`Cc1ccc(Nc2cc3nc4ccccc4n(-c4ccc(C)cc4)c-3c/c2=N\CCCNC2CCCCC2)cc1`: the Concentration was determined as 0.2 µg/mL in test [1], 0.2 µg/mL in test [2] and 0.5 µg/mL in test [3].

Regarding `CC/N=c1\cc2n(-c3ccccc3)c3ccccc3nc-2cc1Nc1ccccc1`, the Concentration in test [1] is 3 µg/mL; in test [2], 3 µg/mL; in test [3] it was 20 µg/mL.

Turning to `CCN1CCCC1C/N=c1\cc2n(-c3ccccc3)c3ccccc3nc-2cc1Nc1ccccc1` (stereo not given), the Concentration in test [1] is 0.4 µg/mL; in test [2] it was 0.5 µg/mL; in test [3], 6 µg/mL.

`OC1CCC(/N=c2\cc3n(-c4ccc(Cl)cc4)c4ccccc4nc-3cc2Nc2ccc(Cl)cc2)CC1` (stereo not given): the Concentration in test [1] was determined as 4 µg/mL; in test [2], 2 µg/mL; in test [3] it was 30 µg/mL.

Consider `CC(CN(C)C)/N=c1\cc2n(-c3ccc(Cl)cc3)c3ccccc3nc-2cc1Nc1ccc(Cl)cc1` (stereo not given), for which the Concentration worked out at 1.2 µg/mL in test [1], 0.8 µg/mL in test [2] and 16 µg/mL in test [3].

Turning to `Cc1ccc(Nc2cc3nc4ccccc4n(-c4ccc(C)cc4)c-3c/c2=N\CC(C)C)cc1`, the Concentration in test [1] worked out at 3 µg/mL; in test [2], 2 µg/mL; in test [3] it was 100 µg/mL.

For the molecule `CC(C)C/N=c1\cc2n(-c3ccc(Cl)cc3)c3ccccc3nc-2cc1Nc1ccc(Cl)cc1`, the Concentration was found to be 4 µg/mL in test [1], 4 µg/mL in test [2] and 100 µg/mL in test [3].

Consider `CCN(CC)CC/N=c1\cc2n(-c3ccccc3)c3ccc(Cl)cc3nc-2cc1Nc1ccccc1`, for which the values for the Concentration in test [1], in test [2] and in test [3] were 2 µg/mL, 1 µg/mL and 30 µg/mL, respectively.

On to `Clc1ccc(Nc2cc3nc4ccccc4n(-c4ccc(Cl)cc4)c-3c/c2=N\C2CCCCC2)cc1`, for which the figures for the Concentration in test [1], in test [2] and in test [3] were 1 µg/mL, 2 µg/mL and 20 µg/mL, respectively.

Consider `CNCCC/N=c1\cc2n(-c3ccc(Cl)cc3)c3ccccc3nc-2cc1Nc1ccc(Cl)cc1`, for which the Concentration in test [1] stood at 0.3 µg/mL; in test [2], 0.2 µg/mL; in test [3] it was 0.6 µg/mL.

Regarding `Clc1ccc(Nc2cc3nc4ccccc4n(-c4ccc(Cl)cc4)c-3c/c2=N\C2CCCC2)cc1`, the Concentration in test [1] turned out to be 3 µg/mL; in test [2] it was 3 µg/mL; in test [3], 20 µg/mL.

On to `OCCNCC/N=c1\cc2n(-c3ccccc3)c3ccccc3nc-2cc1Nc1ccccc1`, for which the Concentration is 6 µg/mL in test [1], 5 µg/mL in test [2] and 10 µg/mL in test [3].

Regarding `CCC/N=c1\cc2n(-c3ccccc3)c3ccccc3nc-2cc1Nc1ccccc1`, the Concentration in test [1] was determined as 3 µg/mL; in test [2] it was 2 µg/mL; in test [3] it was 20 µg/mL.

`CC1CCCCN1CCC/N=c1\cc2n(-c3ccccc3)c3ccccc3nc-2cc1Nc1ccccc1` (stereo not given): the results for the Concentration in test [1], in test [2] and in test [3] were 0.3 µg/mL, 0.3 µg/mL and 2 µg/mL, respectively.

In the case of `NCCCCC/N=c1\cc2n(-c3ccc(Cl)cc3)c3ccccc3nc-2cc1Nc1ccc(Cl)cc1`, the Concentration in test [1] came to 0.3 µg/mL; in test [2], 0.2 µg/mL; in test [3], 0.5 µg/mL.

Consider `c1ccc(Nc2cc3nc4ccccc4n(-c4ccccc4)c-3c/c2=N\CCCNC2CCCCC2)cc1`, for which the results for the Concentration in test [1], in test [2] and in test [3] were 0.2 µg/mL, 0.2 µg/mL and 0.6 µg/mL, respectively.

As for `c1ccc(Nc2cc3nc4ccccc4n(-c4ccccc4)c-3c/c2=N\CCCN2CCCCC2)cc1`, the Concentration is 0.3 µg/mL in test [1], 0.3 µg/mL in test [2] and 1 µg/mL in test [3].

Turning to `CN1CCN(CCC/N=c2\cc3n(-c4ccccc4)c4ccccc4nc-3cc2Nc2ccccc2)CC1`, the Concentration was found to be 0.5 µg/mL in test [1], 0.5 µg/mL in test [2] and 1 µg/mL in test [3].

`CC(C)/N=c1\cc2n(-c3ccccc3)c3ccccc3nc-2cc1Nc1ccccc1`: the Concentration in test [1] came to 3 µg/mL; in test [2], 2 µg/mL; in test [3], 100 µg/mL.

As for `CCOc1ccc(Nc2cc3nc4ccccc4n(-c4ccc(OCC)cc4)c-3c/c2=N\CCO)cc1`, the Concentration in test [1] was 10 µg/mL; in test [2], 5 µg/mL; in test [3], 20 µg/mL.

`Clc1ccc(Nc2cc3nc4ccccc4n(-c4ccc(Cl)cc4)c-3c/c2=N\CCN2CCCC2)cc1`: the Concentration in test [1] came to 0.5 µg/mL; in test [2], 0.5 µg/mL; in test [3] it was 10 µg/mL.

`CCN(CC)CC/N=c1\cc2n(-c3ccccc3)c3ccccc3nc-2cc1Nc1ccccc1`: the Concentration in test [1] stood at 0.8 µg/mL; in test [2], 0.6 µg/mL; in test [3] it was 6 µg/mL.
